TAAR1 agonist – human TAAR1 agonists, primary screen, Fluo-8 calcium fluorescence, CHO RD-HGA16 cells. vehicle wells 0%, saturating PEA agonist 100%. Trace amine-associated receptor 1 (Homo sapiens), Q96RJ0. AID 624467, 2012. 0.99% of 360,000 active. activation, % at 3 µM;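 active means activation above the mean activation of all test compounds in the run plus 3 SD, cut at about 38% in these data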
Target sequence (Q96RJ0 whole entry, looked up): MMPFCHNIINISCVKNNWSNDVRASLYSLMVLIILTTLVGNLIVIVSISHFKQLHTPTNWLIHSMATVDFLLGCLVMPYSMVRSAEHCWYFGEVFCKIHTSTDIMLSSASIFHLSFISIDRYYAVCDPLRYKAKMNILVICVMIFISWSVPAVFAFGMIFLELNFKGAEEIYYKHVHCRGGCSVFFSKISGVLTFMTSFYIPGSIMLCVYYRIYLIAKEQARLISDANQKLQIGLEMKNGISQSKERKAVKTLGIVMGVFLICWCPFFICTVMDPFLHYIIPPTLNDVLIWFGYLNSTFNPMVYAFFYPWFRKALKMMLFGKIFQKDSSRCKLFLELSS
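test system = CHO RD-HGA16 cells carrying human TAAR1 plus Gα16 | schedule = 17-24 h seeding, 75 min 37 °C dye, 30 min RT | compound dosing = 3 µM single concentration | control set = DMSO and PEA EC100 | replicates = n 1 | signal = Fluo-8 fluorescence, 5 s baseline then 140 s kinetic read | measure = percent activation vs PEA EC100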
TAAR1 antagonist – human TAAR1 antagonists, primary screen, Fluo-8 calcium fluorescence, CHO RD-HGA16 cells; Trace amine-associated receptor 1 (Homo sapiens), Q96RJ0; antagonist; inhibition, % at 3 µM; 1.5% of 360,000 active; AID 624466, 2012;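 active means inhibition above a per-plate cutoff, the mean inhibition of test compounds on that plate plus 3 SD, cut at about 49% in these data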;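 further: 0% = DMSO plus EC80 beta-PEA response and 100% = DMSO alone without agonist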
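Test system – hTAAR1-expressing CHO RD-HGA16 cells, Gα16-coupled · Reagent – β-PEA at EC80 concentration, post-compound challenge · Compound dosing – 3 µM, single point · Timing – 140 s kinetic read after compound, 140 s after agonist · Detection – Fluo-8 intracellular calcium dye fluorescence, real-time kinetic reads · Control set – DMSO and EC80 PEA controls · Repeats – n of 1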
OXTR agonist – human OXTR agonists, primary screen, fluorescence, CHO-OTR cells, Fluo-8 calcium; Fluo-8 calcium fluorescence; normalized: DMSO 0%, oxytocin 100%; activation, % at 3 µM; Oxytocin receptor (Homo sapiens), P30559; 0.32% of 320,000 active;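 active means activation above the mean of all tested compounds plus 3 SD, cutoff set per screening run, cut at about 20% in these data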;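 further: peak over basal fluorescence ratio from a 100 s FLIPR kinetic read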
OXTR potentiate – human OXTR potentiators, primary screen, fluorescence, CHO-OTR cells, Fluo-8 calcium. Oxytocin receptor (Homo sapiens), P30559. Fluo-8 calcium fluorescence, potentiator mode; 0% = oxytocin EC15, 100% = EC100. activation, % at 3 µM. 0.061% of 320,000 active;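 active means activation above that plate's cutoff, the mean activation of tested compounds plus 3 SD, cut at about 6.6% in these data, passing the limit was not always enough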;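 further: 100% uses oxytocin at 75 nM as the full agonist control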
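System: human OTR in CHO cells; Also added: sub-maximal oxytocin, roughly EC15; Timing: compound 6 min at room temperature before oxytocin, 100 s read; Technique: Fluo-8 intracellular calcium fluorescence, ex 470-495, em 515-575 nm; Controls: oxytocin EC15 low and EC100 high; Replication: singlicate.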
V1R ag counter – agonists of human V1a receptor, primary screen, counter-screen for OXTR agonist project, fluorescence, CHO-V1R cells; Vasopressin V1a receptor (Homo sapiens), P37288; Fluo-8 calcium fluorescence, agonist mode; 0% DMSO, 100% 3 nM vasopressin; activation, % at 3 µM; 0.25% of 320,000 active; AID 2797, 2010;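 active means activation above the mean activation of all tested compounds plus 3 SD, per screening run, cut at about 20% in these data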;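 further: signal is peak over basal fluorescence ratio across a 100 second FLIPR read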
Target sequence (P37288 whole entry, looked up): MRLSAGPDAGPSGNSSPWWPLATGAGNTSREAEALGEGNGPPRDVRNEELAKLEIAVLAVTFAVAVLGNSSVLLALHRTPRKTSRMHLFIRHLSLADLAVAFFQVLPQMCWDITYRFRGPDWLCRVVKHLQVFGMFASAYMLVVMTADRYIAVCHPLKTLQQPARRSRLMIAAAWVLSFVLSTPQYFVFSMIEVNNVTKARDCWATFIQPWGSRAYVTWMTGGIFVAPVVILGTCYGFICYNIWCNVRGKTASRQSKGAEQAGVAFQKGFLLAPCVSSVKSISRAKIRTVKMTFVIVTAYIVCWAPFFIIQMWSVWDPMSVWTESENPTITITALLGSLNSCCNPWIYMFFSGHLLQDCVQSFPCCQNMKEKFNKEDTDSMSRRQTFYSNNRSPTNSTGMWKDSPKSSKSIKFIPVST
TAAR1 ag conf – human TAAR1 agonists, retest of hits, confirmation, Fluo-8 calcium fluorescence, CHO RD-HGA16 cells. shares compounds with TAAR1 agonist. scaled: DMSO 0%, maximal phenethylamine 100%. activation, % at 3 µM. 82% of 2,400 active. AID 651783, 2012;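 active means activation above a cutoff set at the run's mean compound activation plus 3 SD, cut at about 39% in these data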
Ga16 nonsel ag – nonselective calcium mobilization agonists, CHO-Ga16 cells, counter-screen for hTAAR1 agonist project, cell-based, fluorescence, CHO-Ga16 parental line; shares compounds with TAAR1 agonist; Fluo-8 calcium fluorescence; normalized to maximal ATP response, DMSO zero; activation, % at 3 µM; 50% of 2,400 active;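 active means activation above the run cutoff, the mean activation over all tested wells plus 3 SD, cut at about 12% in these data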;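 further: 0% = DMSO wells and 100% = maximal ATP response on the peak over basal ratio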
TAAR1 desens – TAAR1 desensitization by agonist hits, confirmation, counter-screen for TAAR1 agonist project, cell-based, fluorescence, tachyphylaxis. AID 651951, 2012. inhibition, % at 3 µM. CHO RD-HGA16 hTAAR1, Fluo-8 calcium, beta-PEA response inhibition. shares compounds with TAAR1 agonist. 46% of 2,400 active;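 active means inhibition above the run cutoff, the mean inhibition of all test compounds plus 3 SD, cut at about 49% in these data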;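 further: beta-PEA stimulus applied at its EC80; loss of beta-PEA calcium signal after compound pretreatment read as receptor desensitization; 0% = DMSO with beta-PEA at EC80 and 100% = DMSO alone without agonist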
Ga16 antag count – inhibition of ATP-evoked calcium response in CHO-Ga16 cells, counter-screen for TAAR1 agonist project, cell-based, fluorescence. shares compounds with TAAR1 agonist. CHO-Ga16 ATP-induced calcium, Fluo-8 fluorescence. inhibition, % at 3 µM. 39% of 2,400 active;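 active means inhibition above the plate's mean compound inhibition plus 3 SD, computed per plate, cut at about 22% in these data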;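 further: 0% = EC80 ATP with DMSO and 100% = DMSO wells without ATP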
An asterisk follows results filed as active. An excerpt weighted towards active compounds, which were near 2.3% of everything screened.

What do the screens show for `CN1CCN(C(c2ccc(C(F)(F)F)cc2)c2cc(Cl)c3cccnc3c2O)CC1` (stereo unspecified)?
TAAR1 agonist: 119*; TAAR1 antagonist: 5; OXTR agonist: -1; OXTR potentiate: -4; V1R ag counter: 1; TAAR1 ag conf: 129*; Ga16 nonsel ag: 106*; TAAR1 desens: 81*; Ga16 antag count: 44*

What do the screens show for `O=C1NC[C@H](CCCCN2C[C@H](Cc3ccc(O)cc3)N(CCC3CCCCC3)C(=O)C2=O)N(CC2CCCCC2)C1=O`?
TAAR1 agonist: 3; TAAR1 antagonist: -15

What do the screens show for `Nc1nc(-c2ccccc2)cn1/N=C/c1ccccc1`?
TAAR1 agonist: 61*; TAAR1 antagonist: 30; OXTR agonist: 0; OXTR potentiate: 1; V1R ag counter: 1; TAAR1 ag conf: 93*; Ga16 nonsel ag: 5; TAAR1 desens: 70*; Ga16 antag count: 10

What do the screens show for `Cc1nc(N)nc(N)c1/C=C/C(C)(C)c1ccc(Cl)cc1`?
TAAR1 agonist: 53*; TAAR1 antagonist: 40; TAAR1 ag conf: 72*; Ga16 nonsel ag: 42*; TAAR1 desens: 72*; Ga16 antag count: 48*

What do the screens show for `CC(C)(C)c1ccc(C(=O)NNC(=S)NC(=O)c2cccnc2)cc1`?
TAAR1 agonist: 86*; TAAR1 antagonist: 35; OXTR agonist: 8; OXTR potentiate: 2; V1R ag counter: 13; TAAR1 ag conf: 49*; Ga16 nonsel ag: 47*; TAAR1 desens: 38; Ga16 antag count: 28*

What do the screens show for `Cc1ccc(SCc2nc(-c3ccccc3)no2)cc1`?
TAAR1 agonist: 29; TAAR1 antagonist: 24; OXTR agonist: -1; OXTR potentiate: -5; V1R ag counter: 0

How did C=CCN(c1ccc(OC)cc1)S(=O)(=O)c1ccc(Cl)c(C(=O)OCC(=O)NC2CC2)c1 do in these assays?
TAAR1 agonist: 2; TAAR1 antagonist: 7; OXTR agonist: -1; OXTR potentiate: -10; V1R ag counter: 1

What do the screens show for `O=C(NC1CCCCC1)c1cccc2c1C(=O)c1ccc(N3CCC(Cc4ccccc4)CC3)cc1S2(=O)=O`?
TAAR1 agonist: 52*; TAAR1 antagonist: 61*; OXTR agonist: 6; OXTR potentiate: -9; V1R ag counter: 5; TAAR1 ag conf: 30; Ga16 nonsel ag: 29*; TAAR1 desens: 33; Ga16 antag count: 38*

Results for CCC(=O)Nc1nc(CC(=O)Nc2ccccc2OC)cs1 ?
TAAR1 agonist: 11; TAAR1 antagonist: -12; OXTR agonist: 0; OXTR potentiate: -10; V1R ag counter: 1

How did Cc1ccc(NC(=O)CCc2ccccc2)cc1S(=O)(=O)N1CCOCC1 do in these assays?
TAAR1 agonist: 4; TAAR1 antagonist: -3; OXTR agonist: 2; OXTR potentiate: -4; V1R ag counter: 1

How did Oc1c(C(c2ccc(F)cc2)N2CCc3ccccc3C2)sc2ncnn12 (stereo unspecified) do in these assays?
OXTR agonist: -1; OXTR potentiate: -4; V1R ag counter: 2; Ga16 nonsel ag: 7; Ga16 antag count: 13

How did COC(=O)C1=C(C)N(Cc2cccc(C(F)(F)F)c2)C(=NCc2cc(OC)c(OC)c(OC)c2)NC1c1ccc(F)cc1 (stereo unspecified) do in these assays?
TAAR1 agonist: 60*; TAAR1 antagonist: 52*; TAAR1 ag conf: 23; Ga16 nonsel ag: 16*; TAAR1 desens: 17; Ga16 antag count: 30*

Results for O=C(NCc1ccc(Cl)c(Cl)c1)c1cc(C2CCCCN2C(=O)OCCF)on1 (stereo unspecified) ?
TAAR1 agonist: 3; TAAR1 antagonist: 16

Results for O=C(NCC1CCCN(C(=O)Cc2ccccc2Cl)C1)c1ccc(F)cc1 (stereo unspecified) ?
TAAR1 agonist: 1; TAAR1 antagonist: -8; OXTR agonist: 2; OXTR potentiate: -4; V1R ag counter: 4

Results for Fc1ccc(-c2cc(C(F)(F)C(F)F)[nH]n2)cc1 ?
TAAR1 agonist: 81*; TAAR1 antagonist: 75*; OXTR agonist: 39*; OXTR potentiate: -21; V1R ag counter: 32*; TAAR1 ag conf: 91*; Ga16 nonsel ag: 53*; TAAR1 desens: 74*; Ga16 antag count: 39*

Results for CN(CCC#N)c1ccc(/C=C(\C#N)c2ccccn2)cc1 ?
TAAR1 agonist: 86*; TAAR1 antagonist: 19; OXTR agonist: 1; OXTR potentiate: -12; V1R ag counter: 2; TAAR1 ag conf: 3; Ga16 nonsel ag: 5; TAAR1 desens: 8; Ga16 antag count: 10

How did CCn1c(C)nc2cc(C(=O)NNC(=O)c3ccc(C)cc3)ccc21 do in these assays?
TAAR1 agonist: 8; TAAR1 antagonist: 12; OXTR agonist: 0; OXTR potentiate: -6; V1R ag counter: 0

Results for CCOC(=O)c1c(C)[nH]c(C(=O)CN2C(=O)NC(CC)(c3ccccc3)C2=O)c1C (stereo unspecified) ?
TAAR1 agonist: 53*; TAAR1 antagonist: 20; OXTR agonist: 14; OXTR potentiate: -15; V1R ag counter: 9; TAAR1 ag conf: 34; Ga16 nonsel ag: 12*; TAAR1 desens: 20; Ga16 antag count: 10

How did COc1ccc(N(CC(=O)N2CCc3ccccc3C2)S(=O)(=O)c2c(C)[nH]c(=O)[nH]c2=O)cc1 do in these assays?
TAAR1 agonist: 1; TAAR1 antagonist: -8; OXTR agonist: 1; OXTR potentiate: -7; V1R ag counter: 1

Results for CC(C(=O)Nc1cccc(Br)c1)c1ccc([N+](=O)[O-])cc1 (stereo unspecified) ?
TAAR1 agonist: 17; TAAR1 antagonist: 7; OXTR agonist: 5; OXTR potentiate: -11; V1R ag counter: 9
